Arr AP2 block: inhibitors of human beta-arrestin and AP2 interaction; FITC-arrestin peptide / GST-AP2 beads, flow cytometry; AP2 beta2 appendage carries R879A mutation; inhibition, % at 10 µM; 340,000 tested, 0.31% active; AID 504490;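 active means inhibition above a set limit, near 3 SD of compounds lacking own fluorescence, cut at about 54% in these data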
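System: GST-AP2 R879A glutathione beads; medium: PBS, Tween 20 0.05%, BSA 0.1%; reagent: fluorescein-tagged arrestin peptide at 50 nM final; schedule: pre-incubation 12 min, peptide binding 1 h, room temperature; detection: flow cytometry, FL1 (488/535 nm); read-out: inhibition as reduced fluorescein signal on beads, percent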
MEKK2mut PB1 HTS: signal of MEK5 binding to mutant human MEKK2 PB1 domain | bead flow cytometry, Alexa488-MEK5 binding to MEKK2 mutant | percent response, % at 10 µM | 290,000 tested, 0.35% active | AID 1530; in the data active means percent response above about 24%, passing the limit was not always enough
MEKK3 PB1 HTS: MEKK3-MEK5 PB1 interaction, increase or decrease; Q99759; bead-based flow cytometry, Alexa488-MEK5 binding to MEKK3; actives lie on both sides; 0 = blocked by unlabeled MEK5, 100 = vehicle; binding response (% of control), % at 10 µM; AID 1529; 290,000 tested, 1.4% active;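 active means binding response more than 3 SD above or below the average of its plate-row segment, actives on both sides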;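 further: Alexa488 bead fluorescence after subtracting the streptavidin-only scavenger bead signal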
Target sequence (Q99759 whole entry, looked up): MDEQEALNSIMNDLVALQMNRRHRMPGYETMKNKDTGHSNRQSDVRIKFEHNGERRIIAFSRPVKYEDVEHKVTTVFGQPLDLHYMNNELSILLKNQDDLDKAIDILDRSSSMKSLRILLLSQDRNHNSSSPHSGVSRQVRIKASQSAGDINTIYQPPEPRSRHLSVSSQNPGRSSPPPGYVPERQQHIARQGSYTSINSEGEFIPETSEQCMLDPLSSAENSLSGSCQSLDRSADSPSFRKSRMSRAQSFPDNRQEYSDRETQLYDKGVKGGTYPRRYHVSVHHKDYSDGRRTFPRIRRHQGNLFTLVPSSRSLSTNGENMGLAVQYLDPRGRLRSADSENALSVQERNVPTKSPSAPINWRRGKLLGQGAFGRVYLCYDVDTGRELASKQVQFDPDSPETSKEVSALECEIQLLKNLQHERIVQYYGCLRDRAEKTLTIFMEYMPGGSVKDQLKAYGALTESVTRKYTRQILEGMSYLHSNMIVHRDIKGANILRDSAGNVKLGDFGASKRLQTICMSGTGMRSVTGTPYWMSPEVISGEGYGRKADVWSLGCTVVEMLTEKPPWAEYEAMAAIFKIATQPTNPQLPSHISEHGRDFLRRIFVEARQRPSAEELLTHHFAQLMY
MEKK2wt PB1 HTS: raises or lowers MEK5 binding to wildtype human MEKK2 PB1 domain; Q9Y2U5; bead flow cytometry, Alexa488-MEK5 binding to MEKK2 WT; actives lie on both sides; binding response (% of control), % at 10 µM; 290,000 tested, 1.1% active; AID 1531; in the data active means binding response below about 67% or above about 130%
Arr-AP2 CP1: human beta-arrestin and AP2 interaction inhibition, cherry pick; inhibition, % at 10 µM; 1,300 tested, 2% active; GST-AP2 beads, FITC arrestin peptide binding, flow cytometry; GST-fused beta2-adaptin appendage, R879A mutant; shares compounds with Arr AP2 block;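 active means inhibition above a set limit, roughly 3 SD of non-fluorescent compound noise, cut at about 38% in these data; inactive means inhibition at or below that limit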;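 further: loss of bead fluorescence from 50 nM FITC arrestin peptide bound to appendage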
GST GSH counter: counter-screen for beta-arrestin AP2 inhibitors: GST-GSH bead binding; shares compounds with Arr AP2 block; GST-fluorescein binding to GSH beads, fluorescence; inhibition, % at 10 µM; 1,300 tested, 2% active; AID 588338;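 active means inhibition above 50%, about 3 SD of the inhibition seen with non-fluorescent compounds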;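 further: fluorescein maleimide labelled GST captured on 4 micron glutathione beads; higher means more loss of bead fluorescence from quenching or blocked binding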
Numbers stand for hits. The list is not random: actives were taken first. Their share in the collection is about 2.3%.

How did CCCN(CCC)CC(O)Cn1cc(/C=C/C(=O)c2cccs2)c2ccccc21 (configuration not stated) do in these assays?
Arr AP2 block: inactive; MEKK2mut PB1 HTS: inactive; MEKK3 PB1 HTS: inactive; MEKK2wt PB1 HTS: inactive

How did CN(C)c1ccc(/C=N/N=C(N)N)cc1[N+](=O)[O-] do in these assays?
Arr AP2 block: inactive; MEKK2mut PB1 HTS: inactive; MEKK3 PB1 HTS: inactive; MEKK2wt PB1 HTS: inactive

What do the screens show for `NC1=NC[C@H](Cc2ccc(O)cc2)N1CCc1cc(C(F)(F)F)cc(C(F)(F)F)c1`?
Arr AP2 block: inactive; MEKK2mut PB1 HTS: inactive; MEKK3 PB1 HTS: inactive; MEKK2wt PB1 HTS: inactive

What do the screens show for `Cc1cc(NS(=O)(=O)c2ccccc2)c([N+](=O)[O-])cc1C`?
Arr AP2 block: 61.8; MEKK2mut PB1 HTS: inactive; MEKK3 PB1 HTS: inactive; MEKK2wt PB1 HTS: inactive; Arr-AP2 CP1: inactive; GST GSH counter: inactive

What do the screens show for `CC(=O)Nc1ccc(S(=O)(=O)NC(C(=O)O)C(C)O)cc1` (configuration not stated)?
Arr AP2 block: 54.5; MEKK2mut PB1 HTS: inactive; MEKK3 PB1 HTS: inactive; MEKK2wt PB1 HTS: inactive; Arr-AP2 CP1: inactive; GST GSH counter: inactive

How did O=C(C[n+]1cc(-c2ccc(F)cc2)n2c1CCC2)Nc1nc(-c2ccccc2)cs1 do in these assays?
Arr AP2 block: inactive; MEKK2mut PB1 HTS: inactive; MEKK3 PB1 HTS: inactive; MEKK2wt PB1 HTS: inactive

What do the screens show for `COc1cccc(OC)c1C(=O)Nc1cc(C)nn1-c1nc2ccccc2[nH]1`?
Arr AP2 block: inactive; MEKK2mut PB1 HTS: inactive; MEKK3 PB1 HTS: inactive; MEKK2wt PB1 HTS: inactive; Arr-AP2 CP1: inactive; GST GSH counter: inactive

How did O=C(Cc1ccc(NC(=O)C2CCCN(C(=O)C3CC3)C2)cc1)Nc1ccc(C(=O)N2CCOCC2)cc1 (configuration not stated) do in these assays?
Arr AP2 block: inactive

How did CCN(CC)c1ccc(Nc2nc(N3CCOCC3)c3ccccc3n2)cc1 do in these assays?
Arr AP2 block: 59.1; MEKK2mut PB1 HTS: inactive; MEKK3 PB1 HTS: inactive; MEKK2wt PB1 HTS: inactive; Arr-AP2 CP1: inactive; GST GSH counter: inactive

How did COc1ccc(N2CCN(C(=O)CSc3nnc4c(C)cc5cc(C)ccc5n34)CC2)cc1 do in these assays?
Arr AP2 block: inactive

What do the screens show for `COc1ccc(NC(=S)N2CCCC(c3nc4ccc(C)cc4[nH]3)C2)cc1` (configuration not stated)?
Arr AP2 block: 56.9; MEKK2mut PB1 HTS: inactive; MEKK3 PB1 HTS: inactive; MEKK2wt PB1 HTS: inactive; Arr-AP2 CP1: inactive; GST GSH counter: inactive

What do the screens show for `COC(c1ccccc1)c1nnc(CCC(=O)N2CCN(C3CCCC3)CC2)o1` (configuration not stated)?
Arr AP2 block: 68.6; MEKK2mut PB1 HTS: inactive; MEKK3 PB1 HTS: inactive; MEKK2wt PB1 HTS: inactive; Arr-AP2 CP1: inactive; GST GSH counter: inactive

Results for COc1ccccc1CN1CCCC(C(=O)N(C)Cc2ccccc2)C1 (configuration not stated) ?
Arr AP2 block: inactive; MEKK2mut PB1 HTS: inactive; MEKK3 PB1 HTS: inactive; MEKK2wt PB1 HTS: inactive

How did COc1ccc(C(=O)Nc2cc(C)nn2-c2nc3ccccc3[nH]2)c(OC)c1 do in these assays?
Arr AP2 block: inactive; MEKK2mut PB1 HTS: inactive; MEKK3 PB1 HTS: inactive; MEKK2wt PB1 HTS: inactive; Arr-AP2 CP1: inactive; GST GSH counter: inactive

How did CCOC(=O)N1CCN(C(=O)CCSCCc2ccncc2)CC1 do in these assays?
Arr AP2 block: 56.8; MEKK2mut PB1 HTS: inactive; MEKK3 PB1 HTS: inactive; MEKK2wt PB1 HTS: inactive; Arr-AP2 CP1: inactive; GST GSH counter: inactive

Results for COc1ccc(CCN(C)CC(O)COc2c(C)ccc(C)c2C)cc1OC (configuration not stated) ?
Arr AP2 block: inactive; MEKK2mut PB1 HTS: inactive; MEKK3 PB1 HTS: inactive; MEKK2wt PB1 HTS: inactive

What do the screens show for `CC1C=CCC2C(=O)N(c3ccc(OC(=O)c4cccs4)cc3)C(=O)C12` (configuration not stated)?
MEKK2mut PB1 HTS: inactive; MEKK3 PB1 HTS: inactive; MEKK2wt PB1 HTS: inactive

What do the screens show for `COc1ccc(NC(=S)N2CCCC(c3nc4ccc(C)cc4[nH]3)C2)c(OC)c1` (configuration not stated)?
Arr AP2 block: inactive; MEKK2mut PB1 HTS: inactive; MEKK3 PB1 HTS: inactive; MEKK2wt PB1 HTS: inactive

How did CCN1C[C@@H]2[C@@H]3C(=O)N(C)C(=O)[C@@H]3[C@](Cc3ccccc3)(C1=O)N2C(=O)c1ccc(Cl)cc1 do in these assays?
Arr AP2 block: inactive

What do the screens show for `CC1Cc2ccccc2N1C(=O)C(C)n1cc(C(F)(F)F)cc(Cl)c1=O` (configuration not stated)?
Arr AP2 block: 68.8; Arr-AP2 CP1: inactive; GST GSH counter: inactive

Results for O=C(O)c1ccccc1-c1ccccc1C(=O)Nc1ccc2c(c1)CCC2 ?
Arr AP2 block: inactive; MEKK2mut PB1 HTS: inactive; MEKK3 PB1 HTS: inactive; MEKK2wt PB1 HTS: inactive

How did COc1ccc(-c2coc3cc(O[C@@H]4O[C@H](CO)[C@@H](O)[C@H](O)[C@H]4O)ccc3c2=O)cc1 do in these assays?
Arr AP2 block: inactive

Results for Nc1c(N(C(=O)Nc2ccc(Cl)c(Cl)c2)C2CCCC2)c(=O)[nH]c(=O)n1Cc1ccccc1 ?
Arr AP2 block: 84.0; Arr-AP2 CP1: inactive; GST GSH counter: inactive

What do the screens show for `CCOC(=O)N1CCC(N2CCN(C3CCCC3)C(CCO)C2)CC1` (configuration not stated)?
Arr AP2 block: inactive; MEKK2mut PB1 HTS: inactive; MEKK3 PB1 HTS: inactive; MEKK2wt PB1 HTS: inactive

How did C=CCn1c(-c2ccc(OC)cc2)nc2ccccc21 do in these assays?
Arr AP2 block: 97.9; Arr-AP2 CP1: inactive; GST GSH counter: inactive

What do the screens show for `O=C(Nc1ccccc1C(=O)N1CCCC1)c1ncoc1-c1cccc(Cl)c1`?
Arr AP2 block: inactive; MEKK2mut PB1 HTS: inactive; MEKK3 PB1 HTS: inactive; MEKK2wt PB1 HTS: inactive

How did Cc1ccc(SCC(=O)NNC(=O)CCS(=O)(=O)c2ccc(C)cc2)cc1 do in these assays?
Arr AP2 block: 54.5; Arr-AP2 CP1: inactive; GST GSH counter: inactive

How did COc1ccc(C(CC(=O)O)NC(=O)c2ccco2)cc1 (configuration not stated) do in these assays?
Arr AP2 block: inactive; MEKK2mut PB1 HTS: inactive; MEKK3 PB1 HTS: inactive; MEKK2wt PB1 HTS: inactive

How did Cc1ccccc1C(=O)Nc1c(C(=O)N(CCN(C)C)Cc2ccco2)oc2ccccc12 do in these assays?
Arr AP2 block: 58.1; MEKK2mut PB1 HTS: inactive; MEKK3 PB1 HTS: inactive; MEKK2wt PB1 HTS: inactive; Arr-AP2 CP1: inactive; GST GSH counter: inactive

Results for CC1CCN(C(=O)CCC(=O)Nc2nnc(C(F)(F)F)s2)CC1 ?
Arr AP2 block: inactive; MEKK2mut PB1 HTS: inactive; MEKK3 PB1 HTS: inactive; MEKK2wt PB1 HTS: inactive

What do the screens show for `C1CCN(c2nc(N3CCCCC3)nc(N3CCNCC3)n2)CC1`?
Arr AP2 block: 100.9; Arr-AP2 CP1: inactive; GST GSH counter: inactive

Results for Cc1cc(NC(=O)c2ccccc2)n(-c2nc3ccccc3[nH]2)n1 ?
Arr AP2 block: inactive; MEKK2mut PB1 HTS: inactive; MEKK3 PB1 HTS: inactive; MEKK2wt PB1 HTS: inactive; Arr-AP2 CP1: inactive; GST GSH counter: inactive

Source: PubChem
